Series [1] relates to human peripheral lymphocytes. The settings on record: compared to the control group; ref Gomez-Arroyo et al. (1987); cited from earlier work.
For another series, the system named is human lymphocytes. To be noted: 100 and 200 μg/mL; ref Ündeğer and Başaran (2005); cited from earlier work.
For another series, the system named is Saccharomyces cerevisia. To be noted: ref Mohn, 1973; Bianchi et al., 1994; cited from earlier work.
For the next series, the system named is Salmonella typhimurium. The settings on record: ref Mohn, 1973, Bianchi et al., 1994, cited from earlier work.
A further series has as its system Escherichia coli. The settings on record: ref Mohn, 1973; Bianchi et al., 1994; cited from earlier work.
Series [2] deals with human peripheral lymphocytes. The series can be described thus: In vitro micronucleus. Type of series: cell-based. To be noted: 72 h incubation. Summed up: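 Whole blood from 3 healthy non-smoking donors (25–30 y) was treated with test compound at 0.5, 1.0 or 2.0 μg/mL in 2% DMSO for 72 h. Controls were distilled water, 2% DMSO and 10 mM EMS. Cytochalasin-B was added at 48 h and smears were Giemsa-stained. NDI was scored from 1000 cells and MN from 1000 binucleated cells per repeat, 3 donors, ANOVA.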

[3] abbreviates: 10mM, 3000 binucleated cells counted.

Here are results for 3 compounds from publication PMC6423489 (Heliyon, 2019).

Where two headings read alike, the source gives them in different places.

`COP(=S)(OC)Oc1ccc([N+](=O)[O-])cc1` [methyl parathion]: the sister chromatid exchanges result in series [1] was “increased sister chromatid exchanges”. For the same compound, the DNA damage result in the series on human lymphocytes was “significantly increased DNA damage”.
Consider `CNC(=O)CSP(=S)(OC)OC` [DIM], for which the mutagenicity result in the series with Saccharomyces cerevisia is recorded as “mutagenic”; with Salmonella typhimurium (strain TA 100), “mutagenic”; with Salmonella typhimurium (strains TA 1535, TA 1537, TA 1538, TA 98 and TA 102) it was “non-mutagenic”; in the series with Escherichia coli it was “mutagenic”. Also, in series [1], the sister chromatid exchanges result is reported as “increased sister chromatid exchanges”. In the series with human lymphocytes, the DNA damage entry is reported as “significantly increased DNA damage”. For the same compound, the “MN within binucleat (1)” value in series [2] (0.5 μg/mL, 3000 binucleated cells counted) is 27; in series [2] (1.0 μg/mL, 3000 binucleated cells counted), 29; in series [2] (2.0 μg/mL, 3000 binucleated cells counted), 63. The “%MN±S.E.” value came out at 0.90 ± 0.72% in series [2] (0.5 μg/mL, compared with DMSO); 0.97 ± 0.63% in series [2] (1.0 μg/mL, compared with DMSO); 2.10 ± 0.13% in series [2] (2.0 μg/mL, compared with DMSO). Besides, the “NDI±S.E.” value in series [2] (0.5 μg/mL, compared with DMSO) stood at 1.54 ± 0.20; in series [2] (1.0 μg/mL, compared with DMSO), 1.54 ± 0.23.
For the compound `CCOS(C)(=O)=O` [EMS, ethyl methanesulfonate, reference compound], in series [2] (setting [3]), the “MN within binucleat (1)” value worked out at 107, the “MN within binucleat (2)” value stood at 16 and the “MN within binucleat (3)” value worked out at 10. Also, in series [2] (10mM, compared with distilled water), the “%MN±S.E.” value is 5.63 ± 1.60%.
